Data from paper PMC2606940 (The Journal of General Physiology, 2009).
Residue numbers refer to the chain shown, from its start. Where two headings read alike, the source gives them in different places.

What was measured:
Format in all cases: cell-based
Conditions in all cases: read-out: Apparent affinity (K1/2)
CLC-0 E166G mutant = target: T1, CLC-0 E166G mutant (Torpedo marmorata, UniProt P21564, C212S/E166G)
T1 sequence (P21564 1-805 E166G/C212S): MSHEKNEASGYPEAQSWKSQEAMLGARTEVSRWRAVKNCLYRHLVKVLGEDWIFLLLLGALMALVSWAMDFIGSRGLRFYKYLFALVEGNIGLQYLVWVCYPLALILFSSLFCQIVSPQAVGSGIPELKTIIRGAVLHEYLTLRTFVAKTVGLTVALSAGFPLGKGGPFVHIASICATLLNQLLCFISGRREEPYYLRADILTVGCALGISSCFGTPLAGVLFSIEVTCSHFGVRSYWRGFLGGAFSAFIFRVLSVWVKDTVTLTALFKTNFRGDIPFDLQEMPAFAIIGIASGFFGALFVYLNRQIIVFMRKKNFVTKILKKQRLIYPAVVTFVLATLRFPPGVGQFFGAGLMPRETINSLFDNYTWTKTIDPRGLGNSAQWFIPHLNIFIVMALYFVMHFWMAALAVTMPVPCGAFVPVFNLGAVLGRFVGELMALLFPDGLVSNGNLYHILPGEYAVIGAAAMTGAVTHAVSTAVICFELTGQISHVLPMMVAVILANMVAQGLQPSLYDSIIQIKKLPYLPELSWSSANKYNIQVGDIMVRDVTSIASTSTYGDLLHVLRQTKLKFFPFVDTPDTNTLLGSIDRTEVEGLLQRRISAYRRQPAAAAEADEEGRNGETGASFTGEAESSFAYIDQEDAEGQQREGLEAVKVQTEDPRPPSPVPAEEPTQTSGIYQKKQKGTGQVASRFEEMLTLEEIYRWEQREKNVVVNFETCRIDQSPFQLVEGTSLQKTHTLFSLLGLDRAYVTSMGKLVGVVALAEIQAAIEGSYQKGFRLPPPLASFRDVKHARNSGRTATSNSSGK
How it was run: (§1)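 CLC-0 mutants in the C212S background were transfected into HEK293 cells with lipofectamine and recorded 1–3 d later as excised inside-out patches. Both sides held 130 mM NaCl, 5 mM MgCl2, 10 mM HEPES and 1 mM EGTA, pH 7.4. CPA was perfused continuously onto the cytoplasmic face. Steady-state current over the last 10 ms was normalized to bracketing blocker-free controls and fitted to a Langmuir function for K1/2. Values are mean ± SEM of ~4–6 patches.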

CLC-0 E166H mutant = target: T2, CLC-0 E166H mutant (Torpedo marmorata, UniProt P21564, C212S/E166H)
T2 sequence (P21564 1-805 E166H/C212S): T1 sequence (P21564 1-805 E166G/C212S) with G166H
How it was run: as §1

CLC-0 E166N mutant = target: T3, CLC-0 E166N mutant (Torpedo marmorata, UniProt P21564, C212S/E166N)
T3 sequence (P21564 1-805 E166N/C212S): T1 sequence (P21564 1-805 E166G/C212S) with G166N
How it was run: as §1

Row | SMILES | IC50 (CLC-0 E166G mutant; −40 mV) [µM] | IC50 (CLC-0 E166G mutant; −60 mV) [µM] | IC50 (CLC-0 E166G mutant; −80 mV) [µM] | IC50 (CLC-0 E166G mutant; −100 mV) [µM] | IC50 (CLC-0 E166G mutant; −120 mV) [µM] | IC50 (CLC-0 E166G mutant; −140 mV) [µM] | IC50 (CLC-0 E166G mutant; −160 mV) [µM] | IC50 (CLC-0 E166H mutant; −80 mV) [µM] | IC50 (CLC-0 E166H mutant; −100 mV) [µM] | IC50 (CLC-0 E166H mutant; −120 mV) [µM] | IC50 (CLC-0 E166H mutant; −140 mV) [µM] | IC50 (CLC-0 E166H mutant; −160 mV) [µM] | IC50 (CLC-0 E166N mutant; −40 mV) [µM] | IC50 (CLC-0 E166N mutant; −60 mV) [µM] | IC50 (CLC-0 E166N mutant; −80 mV) [µM] | IC50 (CLC-0 E166N mutant; −100 mV) [µM] | IC50 (CLC-0 E166N mutant; −120 mV) [µM] | IC50 (CLC-0 E166N mutant; −140 mV) [µM] | IC50 (CLC-0 E166N mutant; −160 mV) [µM] | further results
1 | O=C(O)COc1ccc(Cl)cc1 [CPA, p-chlorophenoxy acetate] | 300 ± 20 | 180 ± 10 | 140 ± 10 | 150 ± 10 | 180 ± 20 | 240 ± 30 | 320 ± 30 | 2870 ± 150 | 1450 ± 110 | 740 ± 80 | 390 ± 50 | 210 ± 40 | 9750 ± 570 | 5780 ± 220 | 3270 ± 90 | 1850 ± 40 | 1060 ± 20 | 620 ± 20 | 380 ± 10 | IC50 (CLC-0 E166H mutant; −40 mV): 12400 ± 520 µM; IC50 (CLC-0 E166H mutant; −60 mV): 5860 ± 260 µM
2 | CCCCCCCC(=O)O [octanoate] | 225 ± 13 | 127 ± 8 | 85 ± 6 | 75 ± 6 | 82 ± 8 | 115 ± 14 | 175 ± 19 | 29600 ± 1300 | 18400 ± 810 | 11500 ± 570 | 7020 ± 400 | 4570 ± 280 | 4930 ± 180 | 2550 ± 47 | 1340 ± 29 | 694 ± 18 | 380 ± 9 | 212 ± 4 | 125 ± 2 | –
